Data: ChEMBL document CHEMBL1250516, “Potent and fully noncompetitive peptidomimetic inhibitor of multidrug resistance P-glycoprotein” (J Med Chem, 2010)
Square brackets hold non-standard residues; d marks the D form. Peptide text beside a SMILES is read from it. * marks the point of attachment. Hyp = O=C(O)[C@@H]1C[C@@H](O)CN1; Aad = N[C@@H](CCCC(=O)O)C(=O)O; Cbz = O=C(OCc1ccccc1)*; PhAc = O=C(Cc1ccccc1)*; Boc = CC(C)(C)OC(=O)*; OBn = c1ccc(CO*)cc1; Bn = c1ccc(C*)cc1; OtBu = CC(C)(C)O*; tBu = CC(C)(C)*

Legend:
[1] = Cytotoxicity against mouse NIH/3T3 cells expressing human MDR1 assessed as effect on cell viability up to 1 uM after 72 hrs by MTT assay; format: ADME, cell-based; conditions: nih3t3, 72 h
Procedure, shortened: (§1)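 Parental NIH3T3 or NIH3T3/P-gp (human MDR1-G185 transfected) cells were seeded at 2500 cells/well and allowed to attach for 24 h at 37 °C in 5% CO2. Compound was added at increasing concentrations in 1% DMSO and incubated for 72 h. Viability was read by MTT colorimetric assay. 100% survival was taken as cell number without compound.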

[2] = biological target: MRP1 (multidrug resistance-associated protein 1) (Homo sapiens, UniProt P33527); test: Inhibition of MRP1 expressed in BHK cells assessed as inhibition of drug efflux at 10 uM; format: cell-based; conditions: hamster, BHK cells expressing MRP1
Procedure, shortened: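 BHK-21 cells expressing MRP1 were treated with compound at 10 μM in a flow-cytometric drug efflux inhibition assay. % inhibition of efflux was calculated as for the P-gp assay. Duplicates run twice.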

[3] = Cytotoxicity against mouse NIH/3T3 cells assessed as effect on cell viability up to 1 uM after 72 hrs by MTT assay; format: cell-based; conditions: nih3t3, 72 h; procedure, shortened: as §1
P-glycoprotein (ABCB1) = P-glycoprotein (ABCB1) (Homo sapiens, UniProt P08183); test: Inhibition of p-glycoprotein expressed in human K562/R7 cells assessed as inhibition of drug efflux at 10 uM by flow cytometry; format: cell-based; conditions: K562/R7 cells expressing P-glycoprotein
Procedure, shortened: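 K562/R7 cells (1×10⁶/mL RPMI 1640) were incubated for 1 h at 37 °C with 10 μM daunorubicin (final), with or without 10 μM compound. Cells were washed in ice-cold PBS, kept on ice, and retained fluorescence was read by flow cytometry. Cyclosporin A served as positive control. Duplicate experiments carried out twice.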

[4] = Cytotoxicity against mouse NIH/3T3 cells assessed as decrease in cell viability at > 2 uM after 72 hrs by MTT assay; format: cell-based; conditions: nih3t3, 72 h; procedure, shortened: as §1
[5] = biological target: T1, ATP-dependent translocase ABCB1 (Homo sapiens, UniProt P08183); test: Inhibition of human MDR1 expressed in mouse NIH3T3 cells assessed as potentiation of daunorubicin-mediated cytotoxicity at 1 uM; format: cell-based; conditions: nih3t3, 1 µM
Procedure, shortened: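 Control NIH3T3 and NIH3T3/P-gp cells were seeded at 2500 cells/well and settled for 24 h. They were then exposed for 72 h at 37 °C in 5% CO2 to increasing daunorubicin concentrations with 1 μM modulator. Survival was read by MTT, with 100% taken as cell number without anticancer drug.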

[6] = biological target: T1, ATP-dependent translocase ABCB1; test: Displacement of daunorubicin form R-site of human MDR1 expressed in mouse NIH3T3 cells at 0.11 to 1 uM by noncompetitive binding assay
[7] = biological target: T1, ATP-dependent translocase ABCB1; test: Displacement of daunorubicin form H-site of human MDR1 expressed in mouse NIH3T3 cells at 0.11 to 1 uM by noncompetitive binding assay; format: cell-based; conditions: in the assay text read “Hoechst 33342” for “daunorubicin”
Procedure, shortened: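 NIH3T3/P-gp and NIH3T3 cells (10⁵) were incubated with daunorubicin (5, 10, 15, 20 μM) or Hoechst 33342 (0–10 μM), with inhibitor at 0, 0.11, 0.22, 0.33 or 1 μM. Drug retained inside the cells after 1 h was measured by flow cytometry. Data were fitted to Michaelis–Menten to give Rmax and KM. KI came from Rmax⁰ = Rmax/(1+[I]/KI). Mean of two duplicate experiments.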

[8] = Cytotoxicity against mouse NIH/3T3 cells expressing human MDR1 assessed as decrease in cell viability at > 2 uM after 72 hrs by MTT assay; format: ADME, cell-based; conditions: nih3t3, 72 h; procedure, shortened: as §1
[9] = biological target: T2, MDR1 (P-glycoprotein, ABCB1) (Homo sapiens, UniProt P08183); test: Inhibition of human MDR1 expressed in mouse NIH3T3 cells assessed as inhibition of drug efflux in at 2 uM by flow cytometry; format: cell-based; conditions: mouse NIH3T3 cells expressing human MDR1
[10] = biological target: T2, MDR1 (P-glycoprotein, ABCB1); test: Inhibition of human MDR1 expressed in mouse NIH3T3 cells assessed as inhibition of drug efflux in at 10 uM by flow cytometry; format: cell-based; conditions: mouse NIH3T3 cells expressing human MDR1
BCRP (ABCG2) = biological target: T3, BCRP (ABCG2) (Homo sapiens, UniProt Q9UNQ0); test: Inhibition of BCRP expressed in HEK293 cells assessed as inhibition of drug efflux at 10 uM by flow cytometry; format: cell-based; conditions: HEK293 cells expressing BCRP
T3 sequence (Q9UNQ0 whole entry): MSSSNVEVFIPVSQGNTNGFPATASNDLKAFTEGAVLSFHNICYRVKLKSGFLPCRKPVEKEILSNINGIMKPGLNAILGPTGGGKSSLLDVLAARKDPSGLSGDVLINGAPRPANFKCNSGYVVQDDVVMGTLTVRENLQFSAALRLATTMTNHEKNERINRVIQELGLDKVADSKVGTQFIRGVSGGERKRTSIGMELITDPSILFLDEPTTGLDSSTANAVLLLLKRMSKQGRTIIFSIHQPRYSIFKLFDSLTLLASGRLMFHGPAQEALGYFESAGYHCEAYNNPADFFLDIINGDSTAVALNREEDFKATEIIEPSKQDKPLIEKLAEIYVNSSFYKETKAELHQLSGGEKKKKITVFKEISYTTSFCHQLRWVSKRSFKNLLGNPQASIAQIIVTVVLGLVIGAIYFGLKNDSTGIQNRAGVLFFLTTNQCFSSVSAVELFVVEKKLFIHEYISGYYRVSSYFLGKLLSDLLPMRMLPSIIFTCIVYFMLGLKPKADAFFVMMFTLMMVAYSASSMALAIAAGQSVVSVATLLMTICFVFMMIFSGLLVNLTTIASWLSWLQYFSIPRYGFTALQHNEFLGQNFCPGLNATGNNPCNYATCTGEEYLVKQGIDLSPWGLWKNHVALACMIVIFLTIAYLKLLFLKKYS
Procedure, shortened: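 Human embryonic kidney 293 cells transfected with BCRP/ABCG2, tested with each compound at 10 μM. Intracellular fluorescent transported drug measured by flow cytometry. % efficacy = 100 × (FA − FBG)/(Fe − FBG): FA is transporter-expressing cells with drug, FBG is without drug (background), and Fe is control cells lacking the transporter. Mean of duplicate experiments carried out twice.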

[11] = biological target: T1, ATP-dependent translocase ABCB1; test: Inhibition of human MDR1 expressed in mouse NIH3T3 cells assessed as inhibition of drug efflux by flow cytometry; format: cell-based

T2 sequence (P08183 whole entry): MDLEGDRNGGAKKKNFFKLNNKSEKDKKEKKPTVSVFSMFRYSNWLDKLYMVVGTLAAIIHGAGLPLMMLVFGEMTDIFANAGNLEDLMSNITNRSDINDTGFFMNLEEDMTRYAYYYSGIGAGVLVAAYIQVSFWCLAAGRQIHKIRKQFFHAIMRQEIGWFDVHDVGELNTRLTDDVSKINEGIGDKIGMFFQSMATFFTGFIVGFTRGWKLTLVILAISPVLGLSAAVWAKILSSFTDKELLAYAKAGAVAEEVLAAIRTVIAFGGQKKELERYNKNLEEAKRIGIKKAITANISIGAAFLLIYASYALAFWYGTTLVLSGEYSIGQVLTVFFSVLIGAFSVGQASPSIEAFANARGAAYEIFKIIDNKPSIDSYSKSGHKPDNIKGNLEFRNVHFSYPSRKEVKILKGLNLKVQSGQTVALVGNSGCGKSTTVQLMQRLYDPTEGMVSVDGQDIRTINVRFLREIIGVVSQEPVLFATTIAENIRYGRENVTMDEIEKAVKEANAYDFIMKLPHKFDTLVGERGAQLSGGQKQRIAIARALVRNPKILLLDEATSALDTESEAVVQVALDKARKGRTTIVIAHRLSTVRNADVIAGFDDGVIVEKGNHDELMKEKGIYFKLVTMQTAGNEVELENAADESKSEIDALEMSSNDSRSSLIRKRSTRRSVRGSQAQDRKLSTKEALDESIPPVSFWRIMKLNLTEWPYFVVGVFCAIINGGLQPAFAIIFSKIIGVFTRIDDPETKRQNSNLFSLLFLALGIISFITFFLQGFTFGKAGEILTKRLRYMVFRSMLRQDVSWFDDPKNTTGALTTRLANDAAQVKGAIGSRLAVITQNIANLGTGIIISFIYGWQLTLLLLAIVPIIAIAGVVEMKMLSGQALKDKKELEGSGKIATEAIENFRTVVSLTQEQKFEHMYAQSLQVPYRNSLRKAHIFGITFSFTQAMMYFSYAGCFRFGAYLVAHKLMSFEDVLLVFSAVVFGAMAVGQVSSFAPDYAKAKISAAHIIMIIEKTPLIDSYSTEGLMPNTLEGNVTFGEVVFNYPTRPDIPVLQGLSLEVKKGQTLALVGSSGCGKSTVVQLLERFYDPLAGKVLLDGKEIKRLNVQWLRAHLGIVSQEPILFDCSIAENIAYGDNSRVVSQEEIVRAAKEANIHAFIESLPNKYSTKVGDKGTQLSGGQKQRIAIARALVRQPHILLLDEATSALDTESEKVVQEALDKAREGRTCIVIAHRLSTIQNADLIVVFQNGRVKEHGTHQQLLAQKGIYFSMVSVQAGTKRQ
T1 sequence (P08183 whole entry): as above
Sequence of P-glycoprotein (ABCB1) (P08183 whole entry): as above

| Structure (SMILES) | inhibition at 10 µM (P-glycoprotein (ABCB1)) | inhibition at 10 µM [10] | also measured |
| --- | --- | --- | --- |
| CC(C)(C)OC(=O)[C@H](CCCCNC(=O)OCc1ccccc1)NC[C@@H]1C[C@@H](OCc2ccccc2)CN1C(=O)OC(C)(C)C | 77.6% |  | Activity [1]: Non-toxic; inhibition at 10 µM [2]: 9%; Activity [3]: Non-toxic; Activity [4]: Toxic; inhibition (INH) [5]: Active; Activity [6]: Active; Activity [7]: Active; Activity [8]: Toxic |
| CC(C)(C)OC(=O)[C@H](CCCCNC(=O)OCc1ccccc1)NC(=O)[C@@H]1C[C@@H](OCc2ccccc2)CN1C(=O)OC(C)(C)C (Boc-[Hyp](Bn)-Lys(Cbz)-OtBu) | 83.5% |  | inhibition at 10 µM [2]: 7%; inhibition at 2 µM [9]: 120% |
| CC(C)(C)OC(=O)N[C@@H](CCCC(=O)OCc1ccccc1)C(=O)N[C@@H](CCCCNC(=O)OCc1ccccc1)C(=O)OC(C)(C)C (Boc-[Aad](OBn)-Lys(Cbz)-OtBu) | 65.5% | 97.8% | inhibition at 2 µM [9]: 37% |
| CC(C)(C)OC(=O)C/C=C/[C@H](Cc1ccc(OC(C)(C)C)cc1)NC(=O)OC(C)(C)C |  | 71.2% |  |
| O=C(CCC(=O)N[C@@H](CCC(=O)OCC1CCCCC1)C(=O)OCc1ccccc1)N[C@@H](CCC(=O)OCc1ccccc1)C(=O)OCc1ccccc1 |  | 29.3% |  |
| CC(C)(C)OC(=O)N[C@@H](CC(=O)OCc1ccccc1)C(=O)CCC(=O)N[C@@H](CCCCNC(=O)OCc1ccccc1)C(=O)OC(C)(C)C |  | 67.7% |  |
| CC(C)(C)OC(=O)[C@H](CCCCNC(=O)OCc1ccccc1)NC(=O)[C@@H]1C[C@@H](OC(=O)Cc2ccccc2)CN1C(=O)OC(C)(C)C (Boc-[Hyp](PhAc)-Lys(Cbz)-OtBu) | 88.2% | 68.2% | inhibition at 10 µM (BCRP (ABCG2)): 10% |
| CC(C)(C)OC(=O)N[C@@H](CCCOC(=O)C1CCCCC1)C(=O)N[C@@H](CCCCNC(=O)OCc1ccccc1)C(=O)OC(C)(C)C | 80.4% | 82.3% | inhibition at 2 µM [9]: 35.7% |
| CC(C)(C)OC(=O)N[C@@H](CCOCc1ccccc1)C(=O)N[C@@H](CCCCNC(=O)OCc1ccccc1)C(=O)OC(C)(C)C |  | 49.2% |  |
| CC(C)(C)OC(=O)N[C@@H](Cc1ccc(OC(C)(C)C)cc1)C(=O)CS(=O)(=O)c1ccccc1 |  | 49.1% |  |
| CC(C)(C)OC(=O)N[C@@H](CCOC(=O)C1CCCCC1)C(=O)N[C@@H](CCCCNC(=O)OCc1ccccc1)C(=O)OC(C)(C)C |  | 61.8% |  |
| CC(C)(C)OC(=O)N[C@@H](CC(=O)OCc1ccccc1)C(=O)N[C@@H](CCCCNC(=O)OCc1ccccc1)C(=O)OC(C)(C)C [REVERSIN 121] (Boc-Asp(OBn)-Lys(Cbz)-OtBu) | 88% | 75.8% | IC50 [11]: 1.41 µM |
| CC(C)(C)OC(=O)N[C@@H](CC(=O)OCc1ccccc1)C(=O)C[C@H](CCCCNC(=O)OCc1ccccc1)C(=O)OCc1ccccc1 |  | 35.7% |  |
| CC(C)(C)OC(=O)[C@H](CCCCNC(=O)OCc1ccccc1)NC(=O)[C@@H]1C[C@@H](OCC2CCCCC2)CN1C(=O)OC(C)(C)C | 79.8% | 76.6% | inhibition at 2 µM [9]: 82.2% |
| CC(C)(C)OC(=O)CC[C@H](NC(=O)OC(C)(C)C)C(=O)N[C@@H](CCCCNC(=O)OCc1ccccc1)C(=O)OC(C)(C)C (Boc-Glu(OtBu)-Lys(Cbz)-OtBu) |  | 37.2% |  |
| CC(C)(C)OC(=O)CC(C(O)[C@H](Cc1ccc(OC(C)(C)C)cc1)NC(=O)OC(C)(C)C)S(=O)(=O)c1ccccc1 (stereo not given in full) |  | 104% |  |
| CC(C)(C)OC(=O)CNC(=O)[C@H](Cc1ccc(OC(C)(C)C)cc1)NC(=O)OC(C)(C)C |  | 93.4% | inhibition at 2 µM [9]: 38% |
| CC(C)(C)OC(=O)CC(C(=O)[C@H](Cc1ccc(OC(C)(C)C)cc1)NC(=O)OC(C)(C)C)S(=O)(=O)c1ccccc1 (stereo not given in full) |  | 106% | IC50 [11]: 1.55 µM |
| CC(C)(C)OC(=O)N[C@@H](CCOC(=O)Cc1ccccc1)C(=O)N[C@@H](CCCCNC(=O)OCc1ccccc1)C(=O)OC(C)(C)C |  | 59.6% |  |
| CC(C)(C)OC(=O)CCC[C@@H](Cc1ccc(OC(C)(C)C)cc1)NC(=O)OC(C)(C)C |  | 78.7% |  |
| CC(C)(C)OC(=O)N[C@H](CN[C@@H](CCCCNC(=O)OCc1ccccc1)C(=O)OC(C)(C)C)Cc1ccc(OC(C)(C)C)cc1 |  | 49.1% |  |
| CC(C)(C)OC(=O)[C@H](CCCCNC(=O)OCc1ccccc1)NC(=O)[C@@H]1C[C@@H](OC(=O)C2CCCCC2)CN1C(=O)OC(C)(C)C | 94.9% | 106% | IC50 [11]: 1.68 µM; inhibition at 10 µM (BCRP (ABCG2)): 11.2% |
| O=C(CCC(=O)N[C@@H](CCC(=O)OCc1ccccc1)C(=O)OCc1ccccc1)N[C@@H](CCC(=O)OCc1ccccc1)C(=O)OCc1ccccc1 [REVERSIN 213] |  | 26.6% |  |
| CC(C)(C)OC(=O)N[C@@H](CCC(=O)OCc1ccccc1)C(=O)N[C@@H](CCCCNC(=O)OCc1ccccc1)C(=O)OC(C)(C)C (Boc-Glu(OBn)-Lys(Cbz)-OtBu) |  | 63.7% |  |
| CC(C)(C)OC(=O)N[C@@H](Cc1ccc(OC(C)(C)C)cc1)C(=O)N[C@@H](CCCCNC(=O)OCc1ccccc1)C(=O)OC(C)(C)C (Boc-Tyr(tBu)-Lys(Cbz)-OtBu) |  | 34% |  |
